# In ChEMBL document CHEMBL4513216, “Probing the Open Global Health Chemical Diversity Library for Multistage-Active Starting Points for Next-Generation Antimalarials” (ACS Infect Dis, 2020):
# Experiment: Toxicity liver stage against HepG2, at 10uM
# Format: cell-based
# Set-up: test concentration 10 uM, cell line HepG2-A16-CD81EGFP
# Settings: human, HepG2-A16-CD81EGFP cells; read-out: INHIBITION
# Outline: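 Uninfected HepG2-A16-CD81EGFP cells, 3 × 10^3 per well, 1536-well, plated on prespotted compound at 10 μM final, parasite-free screening media added to match infected plates; puromycin 10 μM positive, DMSO 0.5% negative; run in parallel with 48 h PbLuc assay at 37 °C, 5% CO2; viability by CellTiter-Glo luminescence, normalized to controls.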
row,SMILES,cytotoxicity at 10 µM [%]
1,Cc1cccc(CN2CCN3C(=O)NC[C@H]3C2)n1,-3.3
2,Clc1ccc(-c2c[nH]c([C@@H]3COCCN3)n2)cc1,-10.1
3,Cc1cc2[nH]c(=O)c(=O)[nH]c2cc1S(=O)(=O)NC1CCCCC1,-8.41
4,CN(Cc1ccccc1)C(=O)Cn1nc(N2CCOCC2)ccc1=O,9.55
5,O=C(Cn1c(=O)oc2ccccc21)NCC1(O)CCc2ccccc21 (stereo unspecified),-17.2
6,O=C(NCC(F)(F)F)c1ccc(-n2cccn2)nn1,-8.35
7,O=C(c1ccco1)N1C[C@H]2CCCN(C(=O)c3ccsc3)[C@H]2C1,8.36
8,c1ccc(CN2Cc3ccnn3CC(COCc3cccnc3)C2)nc1 (stereo unspecified),-146
9,CCN1C(=O)C2(CCOCC2)c2cc(NC(=O)c3cnccn3)ccc21,-2.98
10,CC(C)N(C)C(=O)C1=NOC2(CCN(C(=O)NCc3cccnc3)C2)C1 (stereo unspecified),-3.75
11,CCN(CC)Cc1nnc2sc(-c3cc(C(C)C)[nH]n3)nn12,-7.02
12,COCc1nc2nc(O)c3c(n2n1)NC(=O)CC3c1ccccc1Cl (stereo unspecified),-20.8
13,COC(=O)N1CCc2ccc(NC(=O)c3cn(C)nn3)cc2C1,-1.3
14,COCC(=O)N1CCC(c2nc3ccc(-c4ccccc4)cn3n2)CC1,-0.555
15,O=C(C1CC=CC1)N1C[C@@H]2[C@@H](C1)OCC(=O)N2Cc1cccnc1,2.45
16,CC(C)n1cc(S(=O)(=O)N2CCSCC2)cn1,6.64
17,COc1cc2cc(C(=O)N[C@@H](C)C(=O)O)n(C)c2c(OC)c1OC,12.5
18,CCS(=O)(=O)Nc1ccn(Cc2cccc(Cl)c2)n1,-4.49
19,CCC(C)c1noc(C2CCN(C(=O)c3cccs3)CC2)n1 (stereo unspecified),-12.8
20,Cc1noc(C)c1CC(=O)N1CCC(c2ccn3nccc3n2)CC1,-0.317
21,CNc1cc(CCNC(=O)CC(C)C)nc(-c2ccccn2)n1,1.26
22,CC1CCc2nn(CCNC(=O)C3CCCC3)c(=O)cc2C1 (stereo unspecified),7.71
23,COCC(=O)N1CCC(c2cc3ncccc3c(O)n2)CC1,-22.7

row,SMILES,cytotoxicity at 10 µM [%]
1,Cc1ccc2c(c1)C(=O)NCC1(CCN(C(=O)c3csc(C)c3)CC1)O2,-27.7
2,c1cnc(N2CCCC(c3n[nH]c4ncccc34)C2)nc1 (stereo unspecified),-0.64
3,Cc1cnn(CC(C)NCc2cccc(C#N)c2)c1 (stereo unspecified),-2.62
4,O=C(CCC(=O)N1CCc2ccccc2C1)c1cccs1,-61.8
5,COc1ccc(NC(=O)N2CCN(CCSc3ccccc3)CC2)cc1,6.13
6,COc1ccc(-n2cc(CNC(=O)c3cscn3)nn2)cc1,-2.33
7,O=C(C1CC1)N(CCc1ccccc1)C1CCOC1 (stereo unspecified),-6.93
8,CCOc1c(F)cccc1C(=O)N(C)CCn1cccn1,3.76
9,N#Cc1ccc(CN2CCCCC2Cn2cncn2)c(F)c1 (stereo unspecified),-1.34
10,CC(C)c1cc(C(=O)N2Cc3ccccc3CC2C(=O)O)nn1C (stereo unspecified),7.97
11,CCc1ncc2c(n1)CN(c1nnc(C)c(C)c1C#N)CC2,-134
12,O=C(CCn1cnc2cc(F)c(F)cc21)N1CCN(C2CC2)CC1,-1.54
13,CNC(=O)N1CCC(=Cc2ccccc2)CC1,-1.52
14,O=S(=O)(CCCN1CCc2c(ncn2C2CC2)C1)c1ccccc1,-3.33
15,CCOc1ncccc1CNC(=O)c1csc(Br)c1,0.291
16,CC1(C)CC1C(=O)NS(=O)(=O)Cc1cc(-c2ccccc2)no1 (stereo unspecified),-11
17,CC1(C)COCCN1C(=O)Cc1csc(Cc2ccccn2)n1,3.31
18,Cc1ccccc1C1CCN(C(=O)CCNS(C)(=O)=O)C1 (stereo unspecified),-1.03
19,Cc1ccccc1CS(=O)(=O)c1nnc(N2CCOCC2)s1,-9.61
20,O=C(NC1CC1)C1CCCN(c2cccc(C(F)(F)F)n2)C1 (stereo unspecified),2.43
21,COc1cc(OC)cc(C2CCN(CC(=O)NCC(F)(F)F)C2)c1 (stereo unspecified),2.29
22,CC(NCc1ccc(-c2ccc(F)cc2)o1)c1nnc2n1CCC2 (stereo unspecified),-4.21
23,COc1cc(C)nc(N2CCN(C(=O)CCc3cccs3)CC2)n1,5.77

row,SMILES,cytotoxicity at 10 µM [%]
1,COC(=O)C(C)(C)NC(=O)C1CC(=O)N(CC(F)(F)F)C1 (stereo unspecified),-141
2,Cc1cnn(CC2CCCN2CC(=O)NCc2ccccn2)c1 (stereo unspecified),-5
3,CC(C)c1cc(C(=O)NC2CCN(CC(N)=O)CC2)nn1C(C)(C)C,-6.95
4,COc1ccccc1C(NC(=O)C1CCC1)c1noc(C)n1 (stereo unspecified),0.338
5,Cc1nc(CCNC(=O)NC(C)c2ccc3c(c2)OCCO3)cs1 (stereo unspecified),-1.18
6,NC(=O)C1CCCN1C(=O)c1cccc2c1OCO2 (stereo unspecified),-9.56
7,COCc1ccccc1CNC(=O)CNc1cccc(Cl)c1OC,6.39
8,CCN1C(=O)C2(CCCCC2)NC12CCSCC2,-149
9,O=C(NCc1ccc2c(c1)OCO2)N1CCCC2(C1)OCCO2,3.07
10,COc1ccccc1COCC(O)CN(C)c1ccc(C)cc1C (stereo unspecified),9.6
11,CC(CC(=O)Nc1ncn(CC(=O)N2CCCCCC2)n1)C1CC1 (stereo unspecified),5.75
12,NC(=O)C1CCN(CCCNC(=O)Nc2nccs2)CC1,-0.287
13,O=C(NCCn1ccnc1)c1csc2c1CCCC2,-1.34
14,Cc1cc(CNC(=O)CCc2ccc(S(N)(=O)=O)cc2)no1,7.81
15,O=C(Cn1cc(I)cn1)N1CCNC1=O,1.53
16,COCCC(=O)Nc1cc(CC(C)(C)C)n[nH]1,3.97
17,COc1cccc(C2CCCN2C(=O)c2cc3c([nH]c2=O)CCC3)c1 (stereo unspecified),-12
18,Cc1noc(C(C)C)c1C(=O)NS(=O)(=O)c1ccc(Cl)cc1,-8.59
19,CC1c2ncc(COCC3CC3)n2CCN1C(=O)c1ccnnc1 (stereo unspecified),4.66
20,CCn1c(CC2CCN(S(=O)(=O)Cc3ccccc3)CC2)nn(C)c1=O,-2.43
21,COc1ccc(OC)c(-c2nc(CN(C)Cc3nonc3C)c(C)o2)c1,13.5
22,CC(C)Oc1cc(N2CCCC(O)C2)nc(N)n1 (stereo unspecified),-0.796
23,CCCN1CCN(Cc2nc3ccccc3[nH]2)[C@H]2CS(=O)(=O)C[C@H]21,-137

row,SMILES,cytotoxicity at 10 µM [%]
1,Cn1c(Cn2ccnc2)nnc1C1CCN(C(=O)c2cccnc2)CC1,-96.4
2,COc1ccccc1C(=O)N1CCN(C(=O)CCn2ccnc2)CC1,-148
3,CC(C)c1noc(Cn2ncc3ccccc3c2=O)n1,-3.69
4,CN(CCO)C[C@@H]1CN(Cc2ccccc2C#N)C[C@@H]1CO,-0.951
5,Cn1cccc1C(=O)N1CCC(c2nccn2Cc2ccncc2)CC1,-12
6,CCCOCC1CCN(C(=O)c2cnc(-c3cccnc3)nc2O)C1 (stereo unspecified),-2.55
7,Cc1ccc(C#N)c(N2CC(C)(C)[C@@](C)(O)C2)n1,1.39
8,Cc1nc(N)ccc1CC1COc2ccccc2C1 (stereo unspecified),3.79
9,Cc1ccccc1OC1CCN(C(=O)CNC(=O)N(C)C)CC1,9.83
10,Cc1ccsc1C(CNC(=O)c1cc(=O)[nH]c(=O)[nH]1)N(C)C (stereo unspecified),8.99
11,CCc1cc(CN2CCC(CCC(=O)Nc3ccccc3Cl)CC2)on1,5.27
12,CC(C)N1CCC(N2CCN(C3CCC3)CC2CCO)CC1 (stereo unspecified),-12.5
13,COC(=O)N1CC(C)=C(C)CN1C(=O)Nc1cccc(Cl)c1,0.359
14,Cc1cc(C(=O)N2CCCCC2C)ccc1NC(=O)N1CCOCC1 (stereo unspecified),7.02
15,Cc1nc(CNC(=O)NCc2cccnc2N(C)C)cs1,-2.15
16,Cn1cc(C2CCCN2C(=O)c2ccc(OCC3CC3)nc2)cn1 (stereo unspecified),-7.77
17,CS(=O)(=O)NC1CCN(C(=O)NCc2ccccn2)CC1,-5.04
18,COc1cccc(CN(C)CC(=O)NC2(C)CCS(=O)(=O)C2)c1 (stereo unspecified),-2.3
19,O=C(NCCOc1ccc2c(c1)OCO2)N1CCCC(CO)C1 (stereo unspecified),-22.3
20,Cc1cc(C)n(CC2CN(Cc3nc(C4CC4)no3)CCO2)n1 (stereo unspecified),-5.13
21,CN(C)c1cc(CNC(=O)Nc2nnc(C3CC3)s2)ccn1,-10.8
22,CC(C)COC(C)C(=O)NCc1ccc(F)cc1 (stereo unspecified),-2.9
23,O=C(Cc1ccc2c(c1)OCCO2)N1CCCC(n2cncn2)C1 (stereo unspecified),-7.85

row,SMILES,cytotoxicity at 10 µM [%]
1,CCc1noc(CN2CCN(C(=O)N(C)C)CC2)n1,-4.97
2,O=C(NCc1nnc2ccccn12)N1CCc2sccc2C1,-1.25
3,CNC(=O)[C@@H](c1ccccc1F)N1CCC[C@H]1C(=O)NC1CCOCC1,-3.73
4,Fc1ccc(CN[C@@H]2COC[C@H]2c2ccc(F)cc2)cc1,2.57
5,O=C(NCc1cncc2c1CCN(Cc1ccccc1)C2)C1CC1,12.1
6,CS(=O)(=O)N1CCC2(CC1)COC(COc1ccccn1)C2 (stereo unspecified),5.63
7,CCS(=O)(=O)N1C[C@H]2CN(Cc3cccnc3)C(=O)[C@H]2C1,-17.8
8,O=C(c1cnoc1)N1CCC[C@]2(C[C@H](Oc3ncccc3F)CO2)C1,-10.2
9,NC(=O)COc1ccc(CNCc2cc(F)cc(F)c2)cc1,-7.85
10,CS(=O)(=O)N1CC[C@H]2[C@H](C[C@@H](Cn3cncn3)N2CC2CC2)C1,-6.25
11,CN1CC2(CCN(C(=O)Cc3ccccn3)CC2)OCC1=O,-3.39
12,O=C(O)c1c(-c2cncnc2)ncc2c1CCN(Cc1ccco1)C2,-2.69
13,CN(C)CC(=O)N1Cc2nnn(C)c2C(COCc2ccccn2)C1 (stereo unspecified),9.26
14,Cc1ccc(CN2CCC[C@]3(C(=O)O)CN(CC4CC4)C[C@@H]3C2)s1,-112
15,CCN1CCC2(CCN(Cc3nccs3)CC2)C1=O,-0.311
16,COCC(=O)N1CCC2(CCC2N(C)Cc2ccco2)CC1 (stereo unspecified),0.169
17,C[C@@H]1CN(S(C)(=O)=O)C[C@]12CCN(Cc1cccnc1)C2=O,0.169
18,CC(c1ccncc1)n1cc2nc(N(C)C)[nH]cc-2c1=O (stereo unspecified),-3.64
19,O=C(c1cc(Cl)c[nH]c1=O)N1C[C@H]2CC[C@@H](C1)N(Cc1ccccc1)C2,-113
